From PubChem BioAssay
CXCR6 block – blocks human CXCR6 beta-arrestin recruitment; CHO-K1 PathHunter CXCR6 beta-arrestin, luminescence; hit rate 0.36% among 360,000; inhibition, % at 20 µM; in the data active = inhibition above about 34%, passing the limit was not always enough;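 also: antagonist mode with CXCL16 agonist at 10 nM final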
Target sequence (O00574 whole entry, looked up): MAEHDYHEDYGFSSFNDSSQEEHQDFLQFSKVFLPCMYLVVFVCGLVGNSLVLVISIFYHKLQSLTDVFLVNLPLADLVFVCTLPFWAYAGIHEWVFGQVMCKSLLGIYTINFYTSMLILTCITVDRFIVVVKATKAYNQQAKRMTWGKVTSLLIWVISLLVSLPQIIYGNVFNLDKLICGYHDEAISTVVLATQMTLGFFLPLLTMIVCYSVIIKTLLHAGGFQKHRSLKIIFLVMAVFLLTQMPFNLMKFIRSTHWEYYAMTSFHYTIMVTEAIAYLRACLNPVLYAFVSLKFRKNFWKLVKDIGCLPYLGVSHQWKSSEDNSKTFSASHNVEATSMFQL
EBI2 antag – EBI2 (human) antagonism; EBI2 beta-arrestin recruitment, luminescence, 7a,25-OHC stimulated; inhibition, % at 5 µM; hit rate 0.81% among 360,000; in the data active = inhibition above about 38%;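 also: enzyme fragment complementation signal reports receptor beta-arrestin coupling in cells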
CCR6 antag – blocks CCL20-driven beta-arrestin recruitment at human CCR6; inhibition, % at 20 µM; hit rate 0.49% among 340,000; P51684; CHO-K1 CCR6 PathHunter beta-arrestin, luminescence, CCL20-stimulated;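 active = compounds whose inhibition of the agonist-driven luminescence signal at 20 µM reaches about 50%, limit read from the data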;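 also: cells stimulated with CCL20 at 14 nM final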
Target sequence (P51684 whole entry, looked up): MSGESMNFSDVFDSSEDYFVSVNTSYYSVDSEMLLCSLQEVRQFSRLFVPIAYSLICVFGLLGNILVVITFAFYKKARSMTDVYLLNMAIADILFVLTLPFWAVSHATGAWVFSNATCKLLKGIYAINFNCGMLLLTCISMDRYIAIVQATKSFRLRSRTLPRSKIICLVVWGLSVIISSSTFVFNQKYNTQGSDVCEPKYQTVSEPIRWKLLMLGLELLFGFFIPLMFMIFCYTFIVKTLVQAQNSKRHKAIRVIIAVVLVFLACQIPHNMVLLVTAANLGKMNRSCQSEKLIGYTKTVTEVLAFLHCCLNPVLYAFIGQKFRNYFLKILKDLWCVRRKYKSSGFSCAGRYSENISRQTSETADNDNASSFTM
APJ antag – APJ receptor antagonism; P35414; CHO-K1 APJ beta-arrestin complementation, luminescence; inhibition, % at 20 µM; hit rate 0.32% among 330,000;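 active = inhibition above about 40% at 20 µM, limit read from the data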;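 also: cells challenged with 10 nM apelin-13 agonist together with compound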
APJ ag – APJ receptor agonism | P35414 | CHO-K1 APJ PathHunter beta-arrestin, luminescence; 0% DMSO wells, 100% apelin | activation, % at 20 µM | hit rate 0.11% among 330,000 | AID 2520;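 active = activation more than six SD over the plate average, tested at 20 µM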
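Test system: CHO-K1 APJ beta-arrestin complementation cell line | Compound: Single test compound dose, 20 µM final, 1% DMSO | Incubation: Compound 90 min 25 °C, reagent 1 h | Measured by: beta-gal luminescence | Read-out basis: APJ–arrestin association signal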
EBI2 antag conf – confirmation of human EBI2 receptor antagonists | shares compounds with EBI2 antag | EBI2 beta-arrestin luminescence, 7a,25-OHC antagonism | inhibition, % at 5 µM | hit rate 29% among 2,400;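 active = inhibition of at least 50%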
EBI2 ag – activates EBI2, counter-screen for EBI2 antagonists; AID 652000; shares compounds with EBI2 antag; EBI2-expressing cells, agonist mode, luminescence, 60 min; 0% vehicle, 100% 7α,25-dihydroxycholesterol control; 2,400 tested, under 10 active; activation, % at 5 µM;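 active = activation of at least 50%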
bGal counter – counter-screen for EBI2 antagonists: E. coli beta-galactosidase inhibition; shares compounds with EBI2 antag; purified beta-galactosidase, luminescent Galacton Star, 15 min; inhibition, % at 5 µM; hit rate 1% among 2,400; AID 652176;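 active = replicate-average signal at least 3 plate SD below neutral wells, shown as high inhibition, flagging enzyme-inhibiting false positives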;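 also: higher means stronger loss of beta-gal luminescence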
Each line names hits and unclear results; the compound was inactive in the other large screens (follow-up assays come after a bar, where shown). A selection: hits, their analogues and other compounds. The true share with any hit is near 1.5%.

c1ccc(-c2cc3nc(NCC4CC4)nc(NCC4CCCCC4)c3s2)cc1	EBI2 antag 56 (no result: CCR6 antag, APJ antag, APJ ag) | EBI2 antag conf inactive | EBI2 ag inactive | bGal counter inactive
CC(=O)Nc1ccc(C2=CC(=O)C[C@H](c3ccc(Cl)cc3)C2)cc1	none
Cc1cccc(Oc2ncc(-c3ccc(Cl)cc3)cn2)c1C	EBI2 antag 51.9 | EBI2 antag conf inactive | EBI2 ag inactive | bGal counter inactive
Cc1ccc(-c2nn(-c3ccccc3)cc2C=C2C(=O)CC(C)(C)CC2=O)cc1	EBI2 antag 53.1 | EBI2 antag conf 52.1 | EBI2 ag inactive | bGal counter inactive
Cc1cccc(C)c1NC(=O)C1(C)CSCC(=O)N1Cc1cccs1 (configuration not stated)	none (no result: CXCR6 block, CCR6 antag, APJ antag, APJ ag)
Cc1ccc(C(=O)NCCN2CCC(n3c(=O)[nH]c4ccccc43)CC2)cc1	none (no result: CCR6 antag, APJ antag, APJ ag)
C=C1CCCC2OC(CC3=CC4/C(C)=C/CC(C)CC(/C=C(\C)C(O)C5CC(O)C(O)C(CCC(O)/C=C/C(C)=C/CCC6=NCCC(C3)C64C)O5)OC(=O)CC3OC(C(O)C1)C(O)C3O)CC(O)C2O (configuration not stated)	none (no result: CCR6 antag, APJ antag, APJ ag)
Clc1ccc(-c2ccc(CNCc3ccccn3)o2)cc1	none
COC(=O)[C@@]12C[C@@H](CC(=O)NCC3CCCCC3)C(=O)N(Cc3ccco3)C1=CCC(C)(C)C2	none (no result: CXCR6 block, CCR6 antag, APJ antag, APJ ag)
Cc1cc(C)c(S(=O)(=O)N2CCN(C(=O)c3ccc(-n4cncn4)c([N+](=O)[O-])c3)CC2)c(C)c1	EBI2 antag 72.3 | EBI2 antag conf inactive | EBI2 ag inactive | bGal counter inactive
CC(C)c1c(C(=O)Nc2ccccc2)c(-c2ccccc2)c(-c2ccc(F)cc2)n1CC[C@@H](O)C[C@@H](O)CC(=O)O	none (no result: CCR6 antag, APJ antag, APJ ag)
COc1ccc(Nc2oc(COc3ccc(OC)cc3)nc2C#N)cc1	EBI2 antag 52 | EBI2 antag conf inactive | EBI2 ag inactive | bGal counter inactive
CCOc1cc2c(c3c1C(c1ccccc1)N(S(=O)(=O)c1ccc(C)cc1)C3)C(=O)C=CC2=O (configuration not stated)	none (no result: CCR6 antag, APJ antag, APJ ag)
COc1ccc(NC(=O)C(c2ccccc2F)n2c(=O)c(-c3cc4ccccc4[nH]3)nc3ccccc32)cc1 (configuration not stated)	none (no result: CXCR6 block, CCR6 antag, APJ antag, APJ ag)
O=C(OCC(=O)N1CCCc2ccccc21)c1cnc(Cl)c(Cl)c1	EBI2 antag 42.9 | EBI2 antag conf inactive | EBI2 ag inactive | bGal counter inactive
O=c1c2ccccc2sn1-c1ccc(S(=O)(=O)N2CCCCC2)cc1	none
C(=C\c1nccc2c1[nH]c1ccccc12)/c1ccccc1	EBI2 antag 55.0 | EBI2 antag conf inactive | EBI2 ag inactive | bGal counter inactive
CC(=O)c1ccc(OC2(C)CCN(CCOc3ccc(C)cc3)C2)cc1 (configuration not stated)	none (no result: CCR6 antag, APJ antag, APJ ag)
CCOc1cc(/C=N/NC(=O)c2nnn(-c3nonc3N)c2C)ccc1OCc1ccc(F)cc1	EBI2 antag 52 | EBI2 antag conf inactive | EBI2 ag inactive | bGal counter inactive
Nc1sc(-c2ccccc2)cc1C(=O)N1CCNCC1	EBI2 antag 46.0 (no result: CXCR6 block, CCR6 antag, APJ antag, APJ ag) | EBI2 antag conf inactive | EBI2 ag inactive | bGal counter inactive
Cc1cc(NC(=O)CSc2nnc3ccc(-c4ccccc4)nn23)no1	none (no result: CCR6 antag, APJ antag, APJ ag)
N#Cc1ccc(OCC(=O)N2CCN(S(=O)(=O)c3ccc(Cl)s3)CC2)cc1	EBI2 antag 81 | EBI2 antag conf inactive | EBI2 ag inactive | bGal counter inactive
Cc1ccc(/C=C/C(=O)NC(=S)N2CCN(C)CC2)cc1	EBI2 antag 55 | EBI2 antag conf inactive | EBI2 ag inactive | bGal counter inactive
N#Cc1c(-c2ccccc2)c(-c2ccccc2)nn(CC(=O)NNC(=O)Nc2ccc(Cl)c(Cl)c2)c1=O	EBI2 antag 79 | EBI2 antag conf inactive | EBI2 ag inactive | bGal counter inactive
CSCc1ccc(C(=O)NCc2ccc(C)cc2)cc1	EBI2 antag 64 | EBI2 antag conf inactive | EBI2 ag inactive | bGal counter inactive
COc1ccc(NC(=O)CCN2CCN(S(=O)(=O)c3cc(Cl)ccc3Cl)CC2)cc1	EBI2 antag 47.7 | EBI2 antag conf inactive | EBI2 ag inactive | bGal counter inactive
O=C(/C=C/[C@H]1O[C@@H](n2ccc(=O)[nH]c2=O)[C@H](O)[C@@H]1O)NCc1ccccc1	none (no result: CCR6 antag, APJ antag, APJ ag)
COc1ccc(C(=O)NCCNc2nc3cc(C)cc(C)c3cc2C#N)nc1	none (no result: CXCR6 block, CCR6 antag, APJ antag, APJ ag)
C=CCC1(CC=C)CCCN1C(=O)C1CCC(=O)N(CCc2ccc(OC)cc2)C1 (configuration not stated)	EBI2 antag 57 | EBI2 antag conf inactive | EBI2 ag inactive | bGal counter inactive
Cc1cccc(C)c1NC(=O)C(c1ccc(C#N)cc1)n1c(=O)c(-c2ccccc2)nc2ccccc21 (configuration not stated)	none (no result: CXCR6 block, CCR6 antag, APJ antag, APJ ag)
O=C(CCC(=O)OCC(=O)c1ccc(Br)cc1)NC1CCCCC1	none
O=C(/C=C/c1ccc(Cl)cc1)NCCc1ccccc1	EBI2 antag 54 | EBI2 antag conf inactive | EBI2 ag inactive | bGal counter inactive
CN(C)Cc1csc(NC(=O)Nc2ccccc2Cc2ccccc2)n1	none (no result: CCR6 antag, APJ antag, APJ ag)
Cc1nn(-c2ccc(C(=O)N3CCN(S(=O)(=O)c4ccccc4C(F)(F)F)CC3)cc2)c(C)c1Cl	EBI2 antag 47 | EBI2 antag conf inactive | EBI2 ag inactive | bGal counter inactive
O=C(COc1ccc2ccccc2c1)N1CCN(c2ccccc2O)CC1	EBI2 antag 71.3 | EBI2 antag conf 61.6 | EBI2 ag inactive | bGal counter inactive
O=C(NCCN1CCN(C(=O)c2ccc(Br)cc2)CC1)c1ccc(Br)cc1	EBI2 antag 43.7 | EBI2 antag conf inactive | EBI2 ag inactive | bGal counter inactive
CCCCC[C@@H](C)N1C[C@@H](COCc2ccccc2)Oc2cc(N3CCC[C@@H]3COC)ccc2S1(=O)=O	none (no result: CCR6 antag, APJ antag, APJ ag)
COc1ccc(N2CCN(C(=O)c3cc(-c4ccc(F)cc4)[nH]c3C)CC2)cc1	EBI2 antag 93 | EBI2 antag conf 62 | EBI2 ag inactive | bGal counter inactive
CC(C)n1c(O)c(/C=C2\C=Nc3ccccc32)sc1=Nc1ccccc1	EBI2 antag 57 | EBI2 antag conf inactive | EBI2 ag inactive | bGal counter inactive
Cc1cccnc1C(NC(=O)C1CCN(Cc2cn(C)c3ccccc23)CC1)c1ccc(Cl)cc1 (configuration not stated)	none (no result: CCR6 antag, APJ antag, APJ ag)
